Laboratory results: PMC9066168 (RSC Advances, 2019)
In brackets after ≈: the same amount, converted by molar mass. Marks after values point to notes of the source that are not given here. Blank lines part the entries; values can stand above or below the molecule they belong to.

Tests used:
Assay type in all cases: cell-based
[1] = system: Candida albicans (MTCC 227); assay: microbe, parasite or virus in culture; settings: for diameter of the inhibition zone, C. albicans: 0.1 mL of 50 mg mL^-1 in DMSO per 8 mm well, 18-24 h, NA = no activity
[2] = system: human osteosarcoma cell line MG63; assay: Antitumor MTT assay
[3] = system: Staphylococcus aureus (MTCC 740); settings: 0.1 mL of 50 mg mL^-1 in DMSO per 8 mm well, 18-24 h; NA = no activity
[4] = system: Candida albicans (MTCC 227); assay: Minimum inhibitory concentration, agar dilution method; settings: Muller Hinton agar, 25 °C, 24 h
[5] = system: Staphylococcus epidermidis (MTCC 435); settings: 0.1 mL of 50 mg mL^-1 in DMSO per 8 mm well, 18-24 h; NA = no activity
[6] = system: methicillin resistant Staphylococcus aureus (MRSA); assay: microbe, parasite or virus in culture; settings: for diameter of the inhibition zone, MRSA: 0.1 mL of 50 mg mL^-1 in DMSO per 8 mm well, 18-24 h, NA = no activity
[7] = system: Shigella flexneri (MTCC 1457); assay: microbe, parasite or virus in culture
[8] = system: Staphylococcus epidermidis (MTCC 435); assay: Minimum inhibitory concentration, agar dilution method; settings: MTCC435, 24 h, read-out: Minimum inhibitory concentration, S. epidermidis
[9] = system: Enterococcus faecalis (MTCC 439); assay: as above; settings: MTCC439, 24 h, read-out: Minimum inhibitory concentration, E. faecalis
[10] = system: Staphylococcus aureus (MTCC 740); assay: as above; settings: MTCC740, 24 h, read-out: Minimum inhibitory concentration, S. Aureus
[11] = system: Enterococcus faecalis (MTCC 439); assay: microbe, parasite or virus in culture
[12] = system: Shigella flexneri (MTCC 1457); assay: Minimum inhibitory concentration, agar dilution method
How it was run: (§1)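 Bacteria were grown from a loopful in broth at 37 °C for 4 h and adjusted to McFarland turbidity, about (1 to 2) × 10^8 CFU per mL. Test compound in DMSO was mixed into Muller Hinton agar over 0.001–2 mg mL−1. Plates were swab-inoculated with 0.1 mL culture and held at 37 °C for 24 h. MIC was the lowest concentration preventing visible growth, with DMSO as control.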

[13] = system: methicillin resistant Staphylococcus aureus (MRSA); assay: as above; settings: 24 h, read-out: Minimum inhibitory concentration, MRSA
How it was run: as §1

[14] = 0.1 mL of 50 mg mL^-1 in DMSO per 8 mm well, 18-24 h, NA = no activity

Molecule: C[C@@H]1[C@H](O)[C@@H](C)/C=C/C=C/C=C/C=C/C=C/C=C/C=C/[C@H](O[C@@H]2O[C@H](C)[C@@H](O)[C@H](N)[C@@H]2O)C[C@@H]2O[C@](O)(C[C@@H](O)C[C@@H](O)[C@H](O)CC[C@@H](O)C[C@@H](O)CC(=O)O[C@H]1C)C[C@H](O)[C@H]2C(=O)O [Amphotericin B]
diameter of the inhibition zone, C. albicans [1]: 34 ^d mm
zone of inhibition at 50 µg/mL ([1]; Candida albicans, MTCC227, read-out: diameter of the inhibition zone, C. albicans): 34 mm

Molecule: S=c1cccc[nH]1 [PySH, pyridine-2-thione, reference compound]
IC50 ([2]; Homo sapiens, MG-63, 24 h): 29.7 µM

Molecule: S=c1[nH]c2ccccc2[nH]1 [BzimSH, benz-imidazoline-2-thione]
diameter of the inhibition zone, C. albicans [1]: 13 mm

Molecule: c1ccc(P(c2ccccc2)c2ccccc2)cc1 [PPh3, triphenylphosphine, reference compound]
IC50 ([2]; Homo sapiens, MG-63, 24 h): > 100 µM

IC50 ([2]; MG63 cells, 24 h exposure, MTT, 570 nm): 7.62 µM
Molecule: [Ag2(purSH2)2(dppm)2](NO3)2·2H2O [Complex 5]
diameter of the inhibition zone, S. aureus [3]: 12 mm
Minimum inhibitory concentration, C. albicans [4]: 50 µg/mL
diameter of the inhibition zone, C. albicans [1]: 17 mm
diameter of the inhibition zone, S. epidermidis [5]: 12 mm

IC50 ([2]; Homo sapiens, MG-63, 24 h): 44.3 µM
Molecule: O=c1cc[nH]c(=S)[nH]1 [tucH2, 2-thiouracil, reference compound]
diameter of the inhibition zone, S. epidermidis [5]: inactive

Molecule: purine-6-thione [purSH2, reference compound]
diameter of the inhibition zone, MRSA [6]: 18 mm
diameter of the inhibition zone, S. aureus [3]: 13 mm
diameter of the inhibition zone, C. albicans [1]: inactive
diameter of the inhibition zone, S. epidermidis [5]: inactive

Molecule: CNC(C)C1CCC(N)C(OC2C(N)CC(N)C(OC3OCC(C)(O)C(NC)C3O)C2O)O1 (stereo not drawn) [Gentamicin, reference compound]
diameter of the inhibition zone, S. flexneri [7, 14]: 34.5 ^d mm
zone of inhibition at 50 µg/mL ([7]; Shigella flexneri, MTCC1457, read-out: diameter of the inhibition zone, S. flexneri): 34.5 mm
MIC [8]: 30 µg/mL (≈ 62.8 µM)
diameter of the inhibition zone, MRSA [6]: 33 ^d mm
zone of inhibition at 50 µg/mL ([6]; Staphylococcus aureus, MRSA, read-out: diameter of the inhibition zone, MRSA): 33 mm
diameter of the inhibition zone, S. aureus [3]: 26 ^d mm
MIC [9]: 30 µg/mL (≈ 62.8 µM)
MIC [10]: 0.5 µg/mL (≈ 1.05 µM)
diameter of the inhibition zone, E. faecalis [11, 14]: 27 ^d mm
zone of inhibition at 50 µg/mL ([11]; Enterococcus faecalis, MTCC439, read-out: diameter of the inhibition zone, E. faecalis): 27 mm
Minimum inhibitory concentration, S. flexneri ([12]; Muller Hinton agar, 37 °C, 24 h): 5 µg/mL (≈ 10.5 µM)
MIC ([12]; Shigella flexneri, MTCC1457, 24 h, read-out: Minimum inhibitory concentration, S. flexneri, Muller Hinton agar, 37 °C, 24 h): 7 µg/mL (≈ 14.7 µM)
diameter of the inhibition zone, S. epidermidis [5]: 25 ^d mm
MIC [13]: 10 µg/mL (≈ 20.9 µM)
